# Test results published in ChEMBL document CHEMBL2375292, “Biaryl tetrazolyl ureas as inhibitors of endocannabinoid metabolism: modulation at the N-portion and distal phenyl ring” (Eur J Med Chem, 2013).
# Key:
# [1] = target: T1, Transient receptor potential cation channel subfamily A member 1 (Rattus norvegicus, UniProt Q6RI86); test: Agonist activity at rat TRPA1 receptor expressed in HEK293 cells assessed as increase in intracellular Ca2+ concentration by spectrofluorimetric analysis; assay type: cell-based
# How it was run: (§1)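 HEK293 cells stably transfected with human TRPV1 or rat TRPA1 cDNA (pcDNA3, G-418 selection) were loaded 1 h at room temperature with Fluo-4-AM, washed and suspended in Tyrode's buffer pH 7.4. [Ca²⁺]i was read by stirred-cuvette spectrofluorimetry before and after adding test compound at various concentrations. Signal from untransfected cells was subtracted. Efficacy was taken as percent of ionomycin (4 µM) for TRPV1 and percent of allyl isothiocyanate (100 µM) for TRPA1; EC50 was also derived.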
# [2] = target: Transient receptor potential cation channel subfamily A member 1 (Rattus norvegicus) (UniProt Q6RI86); test: Agonist activity at rat TRPA1 receptor expressed in HEK293 cells assessed as increase in intracellular Ca2+ concentration by spectrofluorimetric analysis relative to allyl isothiocyanate; assay type: cell-based; how it was run: as §1
# [3] = target: T2, Transient receptor potential cation channel subfamily V member 1 (Homo sapiens, UniProt Q8NER1); test: Antagonist activity at human TRPV1 receptor expressed in HEK293 cells assessed as inhibition of capsaicin-induced intracellular Ca2+ elevation incubated for 5 mins prior to capsaicin-stimulation by spectrofluorimetric analysis; assay type: cell-based
# How it was run: (§2)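 Fluo-4-loaded HEK293 cells stably expressing human TRPV1 or rat TRPA1, in Tyrode's buffer pH 7.4, received test compound in the cuvette 5 min before agonist: capsaicin 0.1 µM for TRPV1, AITC 100 µM for TRPA1. The [Ca²⁺]i rise with agonist alone was set to 100%. IC50 came from a variable-slope sigmoidal fit. Untransfected-cell signal was subtracted.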
# [4] = target: T2, Transient receptor potential cation channel subfamily V member 1; test: Agonist activity at human TRPV1 receptor expressed in HEK293 cells assessed as increase in intracellular Ca2+ concentration by spectrofluorimetric analysis; assay type: cell-based; how it was run: as §1
# [5] = target: T2, Transient receptor potential cation channel subfamily V member 1; test: Agonist activity at human TRPV1 receptor expressed in HEK293 cells assessed as increase in intracellular Ca2+ concentration by spectrofluorimetric analysis relative to ionomycin; assay type: cell-based; how it was run: as §1
# Monoglyceride lipase = target: T3, Monoglyceride lipase (Homo sapiens, UniProt Q99685); test: Inhibition of MAGL (unknown origin) expressed in African green monkey COS7 cell cytosolic fraction assessed as [3H]2-AG hydrolysis to [3H]arachidonic acid after 20 mins by beta counting analysis; design: species or system COS-7
# T3 sequence (Q99685 whole entry): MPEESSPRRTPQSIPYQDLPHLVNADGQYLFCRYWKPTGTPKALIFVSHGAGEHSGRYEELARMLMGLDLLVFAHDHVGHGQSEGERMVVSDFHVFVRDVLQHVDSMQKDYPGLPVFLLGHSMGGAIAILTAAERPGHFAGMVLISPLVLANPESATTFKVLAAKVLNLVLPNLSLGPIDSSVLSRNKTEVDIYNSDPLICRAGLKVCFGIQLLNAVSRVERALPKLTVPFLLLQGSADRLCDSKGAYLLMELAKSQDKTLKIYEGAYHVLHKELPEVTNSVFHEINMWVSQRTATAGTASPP
# [6] = target: T4, Fatty-acid amide hydrolase 1 (Rattus norvegicus, UniProt P97612); test: Inhibition of FAAH in rat brain membranes assessed as [14C]AEA hydrolysis to [14C]Ethanolamine after 30 mins by scintillation counting analysis; assay type: cell membranes
# T4 sequence (P97612 whole entry): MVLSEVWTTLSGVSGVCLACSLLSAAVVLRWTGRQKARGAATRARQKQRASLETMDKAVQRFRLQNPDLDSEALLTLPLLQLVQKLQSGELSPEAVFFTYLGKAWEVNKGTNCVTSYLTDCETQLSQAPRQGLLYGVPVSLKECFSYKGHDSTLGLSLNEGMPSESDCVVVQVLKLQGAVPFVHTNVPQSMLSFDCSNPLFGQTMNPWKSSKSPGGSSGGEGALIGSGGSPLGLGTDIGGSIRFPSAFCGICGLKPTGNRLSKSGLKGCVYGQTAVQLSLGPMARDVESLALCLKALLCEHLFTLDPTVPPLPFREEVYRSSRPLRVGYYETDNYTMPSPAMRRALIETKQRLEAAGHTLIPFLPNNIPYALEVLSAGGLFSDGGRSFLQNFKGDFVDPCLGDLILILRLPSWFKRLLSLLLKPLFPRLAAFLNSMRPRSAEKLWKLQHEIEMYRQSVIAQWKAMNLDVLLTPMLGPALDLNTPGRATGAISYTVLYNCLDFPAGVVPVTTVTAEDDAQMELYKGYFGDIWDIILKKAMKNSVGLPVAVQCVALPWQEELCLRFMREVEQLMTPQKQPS
# How it was run: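 Rat brain membranes were incubated with [¹⁴C]AEA in 50 mM Tris-HCl pH 9 for 30 min at 37 °C. Released [¹⁴C]ethanolamine in the aqueous phase was counted by scintillation after CHCl₃/CH₃OH 2/1 extraction. IC50 was the concentration giving 50% inhibition.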
# [7] = target: T1, Transient receptor potential cation channel subfamily A member 1; test: Antagonist activity at rat TRPA1 receptor expressed in HEK293 cells assessed as inhibition of allyl isothiocyanate-induced intracellular Ca2+ elevation incubated for 5 mins prior to allyl isothiocyanate-stimulation by spectrofluorimetric analysis; assay type: cell-based; how it was run: as §2
# [8] = Selectivity ratio of IC50 for FAAH in rat brain membranes to IC50 for MAGL (unknown origin); assay type: cell membranes
# [9] = target: T5, Diacylglycerol lipase-alpha (Homo sapiens) (UniProt Q9Y4D2); test: Activation of human recombinant DAGLalpha expressed in African green monkey COS7 cells assessed as increase in 2-arachidonoylglycerol level per mg of extracted lipid at 3 uM preincubated for 10 mins measured after 20 mins by LC-MS analysis (reference value: 2.82 +/- 0.75 pmol); assay type: cell-based; settings: COS-7
# T5 sequence (whole entry): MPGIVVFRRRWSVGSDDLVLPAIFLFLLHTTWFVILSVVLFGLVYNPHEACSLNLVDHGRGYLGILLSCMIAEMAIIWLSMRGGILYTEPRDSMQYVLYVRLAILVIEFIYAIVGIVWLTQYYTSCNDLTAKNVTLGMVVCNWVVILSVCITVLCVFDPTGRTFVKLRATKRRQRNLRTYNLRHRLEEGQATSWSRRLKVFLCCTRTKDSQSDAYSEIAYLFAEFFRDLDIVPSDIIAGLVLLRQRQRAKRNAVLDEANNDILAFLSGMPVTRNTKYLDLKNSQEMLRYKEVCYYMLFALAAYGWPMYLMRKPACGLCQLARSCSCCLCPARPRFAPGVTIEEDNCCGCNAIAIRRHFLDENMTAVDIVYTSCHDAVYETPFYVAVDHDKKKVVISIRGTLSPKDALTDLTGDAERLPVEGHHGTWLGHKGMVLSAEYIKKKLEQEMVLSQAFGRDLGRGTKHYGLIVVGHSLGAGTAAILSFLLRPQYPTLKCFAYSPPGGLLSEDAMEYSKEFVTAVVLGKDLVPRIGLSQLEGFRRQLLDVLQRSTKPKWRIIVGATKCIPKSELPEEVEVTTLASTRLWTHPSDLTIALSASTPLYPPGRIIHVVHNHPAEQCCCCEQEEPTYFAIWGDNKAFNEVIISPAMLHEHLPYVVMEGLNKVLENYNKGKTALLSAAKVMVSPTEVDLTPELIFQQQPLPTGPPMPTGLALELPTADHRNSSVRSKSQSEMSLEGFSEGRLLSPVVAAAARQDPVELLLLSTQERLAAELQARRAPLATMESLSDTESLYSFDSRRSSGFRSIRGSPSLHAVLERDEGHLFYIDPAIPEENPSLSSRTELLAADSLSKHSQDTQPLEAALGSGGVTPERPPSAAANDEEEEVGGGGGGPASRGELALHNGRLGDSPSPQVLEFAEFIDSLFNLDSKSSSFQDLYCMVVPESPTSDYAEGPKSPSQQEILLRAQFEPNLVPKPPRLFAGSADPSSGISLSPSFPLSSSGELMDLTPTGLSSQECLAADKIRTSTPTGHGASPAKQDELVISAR
# How it was run: (§3)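 About 10⁶ COS-7 cells overexpressing human recombinant DAGL-α per data point. Cells were preincubated 10 min with compound, then incubated 20 min at 37 °C with vehicle or ionomycin 3 µM. They were then homogenized in CHCl₃/CH₃OH/Tris-HCl 50 mM pH 7.4 (2/1/1) containing 5 pmol each of d⁸-AEA, d⁵-2-AG and d⁴-OEA as internal standards. Results in pmol/mg lipid extracted, means ± SD, n = 4.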
# [10] = target: T5, Diacylglycerol lipase-alpha (Homo sapiens); test: Activation of human recombinant DAGLalpha expressed in African green monkey COS7 cells assessed as increase in N-oleoylethanolamine level per mg of extracted lipid at 3 uM preincubated for 10 mins measured after 20 mins by LC-MS analysis (reference value: 1.08 +/- 0.17 pmol); assay type: cell-based; settings: COS-7; how it was run: as §3
# [11] = target: T5, Diacylglycerol lipase-alpha (Homo sapiens); test: Activation of human recombinant DAGLalpha expressed in African green monkey COS7 cells assessed as increase in anandamide level per mg of extracted lipid at 3 uM preincubated for 10 mins measured after 20 mins by LC-MS analysis (reference value: 0.16 +/- 004 pmol); assay type: cell-based; settings: COS-7; how it was run: as §3
# [12] = target: T5, Diacylglycerol lipase-alpha (Homo sapiens); test: Activation of human recombinant DAGLalpha expressed in African green monkey COS7 cells assessed as increase in 2-arachidonoylglycerol level per mg of extracted lipid at 1 uM preincubated for 10 mins measured after 20 mins by LC-MS analysis in presence of ionomycin (reference value: 2.82 +/- 0.75 pmol); assay type: cell-based; settings: COS-7
# How it was run: (§4)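 About 10⁶ COS-7 cells overexpressing human recombinant DAGL-α per point, preincubated 10 min with test compound or not, then 20 min at 37 °C with vehicle or ionomycin 3 µM. Cells homogenized in CHCl₃/CH₃OH/Tris-HCl 50 mM pH 7.4 (2/1/1) with 5 pmol d⁸-AEA, d⁵-2-AG and d⁴-OEA as internal standards. Levels in pmol/mg lipid extracted, mean ± SD, n = 4.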
# [13] = target: T5, Diacylglycerol lipase-alpha (Homo sapiens); test: Activation of human recombinant DAGLalpha expressed in African green monkey COS7 cells assessed as increase in N-oleoylethanolamine level per mg of extracted lipid at 1 uM preincubated for 10 mins measured after 20 mins by LC-MS analysis in presence of ionomycin (reference value: 1.08 +/- 0.17 pmol); assay type: cell-based; settings: COS-7; how it was run: as §4
# [14] = target: T5, Diacylglycerol lipase-alpha (Homo sapiens); test: Activation of human recombinant DAGLalpha expressed in African green monkey COS7 cells assessed as increase in anandamide level per mg of extracted lipid at 1 uM preincubated for 10 mins measured after 20 mins by LC-MS analysis in presence of ionomycin (reference value: 0.16 +/- 004 pmol); assay type: cell-based; settings: COS-7; how it was run: as §4
# Chain of Transient receptor potential cation channel subfamily A member 1 (Rattus norvegicus) (Q6RI86 whole entry): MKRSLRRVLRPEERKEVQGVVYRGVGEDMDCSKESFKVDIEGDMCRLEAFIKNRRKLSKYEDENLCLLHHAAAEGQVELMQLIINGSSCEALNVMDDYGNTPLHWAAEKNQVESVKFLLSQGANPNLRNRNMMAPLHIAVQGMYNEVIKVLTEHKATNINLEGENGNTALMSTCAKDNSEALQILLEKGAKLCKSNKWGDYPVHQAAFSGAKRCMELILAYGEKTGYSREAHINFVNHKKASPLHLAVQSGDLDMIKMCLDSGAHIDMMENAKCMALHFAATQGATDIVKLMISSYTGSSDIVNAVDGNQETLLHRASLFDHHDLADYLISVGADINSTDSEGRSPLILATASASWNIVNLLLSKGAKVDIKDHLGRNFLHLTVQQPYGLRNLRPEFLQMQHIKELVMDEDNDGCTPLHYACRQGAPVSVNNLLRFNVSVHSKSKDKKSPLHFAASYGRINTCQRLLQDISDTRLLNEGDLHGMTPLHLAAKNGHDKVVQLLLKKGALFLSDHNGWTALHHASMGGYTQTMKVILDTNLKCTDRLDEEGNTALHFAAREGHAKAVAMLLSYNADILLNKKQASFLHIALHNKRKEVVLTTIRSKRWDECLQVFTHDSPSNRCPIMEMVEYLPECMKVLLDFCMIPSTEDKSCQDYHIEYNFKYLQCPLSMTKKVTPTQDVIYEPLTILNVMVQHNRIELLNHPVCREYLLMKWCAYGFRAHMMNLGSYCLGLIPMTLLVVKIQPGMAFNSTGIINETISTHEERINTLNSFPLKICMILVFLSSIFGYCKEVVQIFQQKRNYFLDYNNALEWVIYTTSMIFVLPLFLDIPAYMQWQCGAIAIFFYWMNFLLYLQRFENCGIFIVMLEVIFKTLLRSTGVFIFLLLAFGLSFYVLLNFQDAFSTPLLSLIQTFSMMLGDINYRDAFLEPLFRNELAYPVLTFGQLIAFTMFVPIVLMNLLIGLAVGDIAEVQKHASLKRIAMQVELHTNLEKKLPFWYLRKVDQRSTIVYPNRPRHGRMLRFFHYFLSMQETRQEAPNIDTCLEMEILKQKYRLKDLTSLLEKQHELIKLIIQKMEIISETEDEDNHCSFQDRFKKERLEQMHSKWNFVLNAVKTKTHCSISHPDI
# T1 sequence (Q6RI86 whole entry): as above
# T2 sequence (Q8NER1 whole entry): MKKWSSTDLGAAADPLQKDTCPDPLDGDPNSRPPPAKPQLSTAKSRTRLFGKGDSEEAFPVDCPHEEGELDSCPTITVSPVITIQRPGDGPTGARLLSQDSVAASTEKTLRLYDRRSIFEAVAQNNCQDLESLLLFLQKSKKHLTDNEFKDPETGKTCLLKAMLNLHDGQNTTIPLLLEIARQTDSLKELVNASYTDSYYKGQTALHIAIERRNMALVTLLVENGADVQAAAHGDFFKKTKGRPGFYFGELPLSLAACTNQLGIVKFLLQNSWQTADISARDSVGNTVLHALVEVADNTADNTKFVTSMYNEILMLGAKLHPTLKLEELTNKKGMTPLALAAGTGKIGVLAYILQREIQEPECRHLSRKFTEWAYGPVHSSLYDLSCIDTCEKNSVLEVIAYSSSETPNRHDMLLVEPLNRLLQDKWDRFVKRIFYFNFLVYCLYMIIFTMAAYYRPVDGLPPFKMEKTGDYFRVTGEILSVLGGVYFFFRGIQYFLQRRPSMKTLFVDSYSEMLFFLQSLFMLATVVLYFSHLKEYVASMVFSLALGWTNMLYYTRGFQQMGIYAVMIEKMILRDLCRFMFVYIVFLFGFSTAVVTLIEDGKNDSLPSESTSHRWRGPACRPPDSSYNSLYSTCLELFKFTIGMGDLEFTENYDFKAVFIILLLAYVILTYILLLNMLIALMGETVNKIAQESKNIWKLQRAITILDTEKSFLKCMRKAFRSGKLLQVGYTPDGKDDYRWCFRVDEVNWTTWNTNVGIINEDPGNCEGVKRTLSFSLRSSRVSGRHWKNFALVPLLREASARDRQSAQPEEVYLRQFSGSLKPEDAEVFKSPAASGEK
Structure (SMILES),EC50 [1],Efficacy [2],IC50 [3],EC50 [4],Efficacy [5],IC50 (Monoglyceride lipase),IC50 [6],IC50 [7],Ratio IC50 [8],Activity [9],Activity [10],Activity [11],Activity [12],Activity [13],Activity [14]
CN(Cc1ccc2ccccc2c1)C(=O)n1nnnc1Cc1ccc(-c2ccccc2)cc1,13.5 µM,53.9%,7.6 µM,2.5 µM,34.1%,> 1 µM,0.0867 µM,15 µM,–,–,–,–,–,–,–
Cc1cccc(-c2ccc(Cc3nnnn3C(=O)N(C)C)cc2)c1,32.8 µM,233%,> 100 µM,–,< 10%,> 1 µM,0.0097 µM,41 µM,39,–,–,–,–,–,–
O=C(N1CCCCC1)n1nnnc1Cc1ccc(-c2ccccc2)cc1,6.5 µM,106%,22.6 µM,5.9 µM,67.4%,> 1 µM,0.0382 µM,12.5 µM,–,–,–,–,–,–,–
CN(CCCCc1ccccc1)C(=O)n1nnnc1Cc1ccc(-c2ccccc2)cc1,20.1 µM,89.9%,7.1 µM,1.5 µM,45.7%,> 1 µM,0.0213 µM,83.7 µM,–,–,–,–,–,–,–
CN(C)C(=O)n1nnnc1Cc1ccc(-c2cccc(C(N)=O)c2)cc1,50.1 µM,30.7%,> 100 µM,32.3 µM,21.3%,> 1 µM,0.011 µM,> 100 µM,–,–,–,–,–,–,–
C[C@H](CCC(=O)O)C[C@H](C)C[C@H](C)C(=O)/C=C(\O)[C@H](C)C[C@H](C)C/C=C/[C@@H](C)[C@@H](O)[C@@H](C)[C@@H](O)C[C@@H]1CC[C@@](C)([C@H]2CC[C@@](C)([C@@H](C)O)O2)O1,–,–,–,–,–,–,–,–,–,15.7 pmol,3.99 pmol,0.37 pmol,–,–,–
Cc1ccc(-c2ccc(Cc3nnnn3C(=O)N(C)C)cc2)cc1,19.7 µM,388%,> 100 µM,22.5 µM,28%,> 1 µM,0.0071 µM,15.9 µM,–,–,–,–,–,–,–
CN(C(=O)n1nnnc1Cc1ccc(-c2ccccc2)cc1)C1CCCCC1,4.9 µM,84.7%,18.3 µM,13.4 µM,45.6%,> 1 µM,0.725 µM,14.9 µM,–,–,–,–,–,–,–
CN(C)C(=O)n1nnc(Cc2ccc(-c3cccc(O)c3)cc2)n1,–,< 10%,> 100 µM,–,< 10%,0.01 µM,0.012 µM,98.9 µM,–,–,–,–,413 pmol,7.25 pmol,0.41 pmol
